Measured values as given in ChEMBL document CHEMBL1131306, “Novel and specific respiratory syncytial virus inhibitors that target virus fusion” (J Med Chem, 1998).

Columns and labels:
Type in all cases: functional, organism-based
Human alphaherpesvirus 1 = assay: Inhibitory concentration was evaluated against herpes simplex 1,strain patton.
Outline: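 HSV-1 strain Patton in African green monkey kidney (Vero) cells, seeded 4 × 10^4/well on day 0. Compound added day 1 as 10 two-fold dilutions, at least in duplicate, then virus added. Growth measured by ELISA 28 h post-infection. IC50 = 50% growth inhibition, averaged; repeated in two different weeks, retested if over 2-fold apart.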

Human betaherpesvirus 5 = assay: Inhibitory concentration was evaluated against human cytomegalovirus (HCMV),strain Ad169.
Outline: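 HCMV Ad169 engineered to encode β-glucuronidase. Human foreskin fibroblasts seeded 4 × 10^4/well on day 0. Compound added day 1 as 10 two-fold dilutions, each at least in duplicate, then virus added. Growth read as β-glucuronidase in culture on day 4. IC50 averaged; each compound run at least twice in different weeks, retested if IC50s differed over 2-fold.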

Human orthopneumovirus = assay: Inhibitory concentration was evaluated against human respiratory syncytial virus,(HRSV) strain A2.
Outline: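 HRSV strain A2 (160 PFU/well) on human foreskin fibroblasts seeded 4 × 10^4/well day 0. Compound added day 1, serially diluted 2-fold over 10 concentrations, at least in duplicate. After 4 days at 37 °C, virus growth quantified by ELISA. IC50 = 50% growth inhibition, averaged; tested in two separate weeks, retested if values differed over 2-fold.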

| IC50 (Human alphaherpesvirus 1) [µM] | IC50 (Human betaherpesvirus 5) [µM] | IC50 (Human orthopneumovirus) [µM] | SMILES |
| --- | --- | --- | --- |
| 20 | 20.5 | 0.25 | Cc1cc(-c2cc(C)c(Nc3nc(Nc4cccc(S(=O)(=O)N(CCC(N)=O)CCC(N)=O)c4)nc(Nc4cccc(S(=O)(=O)N(CCC(N)=O)CCC(N)=O)c4)n3)cc2S(=O)(=O)O)c(S(=O)(=O)O)cc1Nc1nc(Nc2cccc(S(=O)(=O)N(CCC(N)=O)CCC(N)=O)c2)nc(Nc2cccc(S(=O)(=O)N(CCC(N)=O)CCC(N)=O)c2)n1 |
| 7.5 | 0.9 | 0.35 | NC(=O)CCN(CCC(N)=O)S(=O)(=O)c1cccc(Nc2nc(Nc3cccc(S(=O)(=O)N(CCC(N)=O)CCC(N)=O)c3)nc(Nc3ccc(-c4ccc(Nc5nc(Nc6cccc(S(=O)(=O)N(CCC(N)=O)CCC(N)=O)c6)nc(Nc6cccc(S(=O)(=O)N(CCC(N)=O)CCC(N)=O)c6)n5)cc4C(=O)O)c(C(=O)O)c3)n2)c1 |
|  | > 25 | 22.5 | NC(=O)CCN(CCC(N)=O)S(=O)(=O)c1cccc(Nc2nc(Nc3cccc(S(=O)(=O)N(CCC(N)=O)CCC(N)=O)c3)nc(Nc3ccc(CCc4ccc(Nc5nc(Nc6cccc(S(=O)(=O)N(CCC(N)=O)CCC(N)=O)c6)nc(Nc6cccc(S(=O)(=O)N(CCC(N)=O)CCC(N)=O)c6)n5)cc4S(=O)(=O)O)c(S(=O)(=O)O)c3)n2)c1 |
| > 25 | > 25 | > 25 | NC(=O)CCN(CCC(N)=O)S(=O)(=O)c1cccc(Nc2nc(Nc3cccc(S(=O)(=O)N(CCC(N)=O)CCC(N)=O)c3)nc(Nc3ccc(-c4ccc(Nc5nc(Nc6cccc(S(=O)(=O)N(CCC(N)=O)CCC(N)=O)c6)nc(Nc6cccc(S(=O)(=O)N(CCC(N)=O)CCC(N)=O)c6)n5)cc4CO)c(CO)c3)n2)c1 |
| 25 | > 25 | > 25 | Cc1cc(-c2ccc(Nc3nc(Nc4cccc(S(=O)(=O)N(CCC(N)=O)CCC(N)=O)c4)nc(Nc4cccc(S(=O)(=O)N(CCC(N)=O)CCC(N)=O)c4)n3)c(C)c2)ccc1Nc1nc(Nc2cccc(S(=O)(=O)N(CCC(N)=O)CCC(N)=O)c2)nc(Nc2cccc(S(=O)(=O)N(CCC(N)=O)CCC(N)=O)c2)n1 |
| > 25 | 18.5 | 0.05 | NC(=O)CCN(CCC(N)=O)S(=O)(=O)c1cccc(Nc2nc(Nc3cccc(S(=O)(=O)N(CCC(N)=O)CCC(N)=O)c3)nc(Nc3ccc(-c4ccc(Nc5nc(Nc6cccc(S(=O)(=O)N(CCC(N)=O)CCC(N)=O)c6)nc(Nc6cccc(S(=O)(=O)N(CCC(N)=O)CCC(N)=O)c6)n5)cc4S(=O)(=O)O)c(S(=O)(=O)O)c3)n2)c1 |
|  | > 25 | > 25 | COC(=O)c1cc(Nc2nc(Nc3cccc(S(=O)(=O)N(CCC(N)=O)CCC(N)=O)c3)nc(Nc3cccc(S(=O)(=O)N(CCC(N)=O)CCC(N)=O)c3)n2)ccc1-c1ccc(Nc2nc(Nc3cccc(S(=O)(=O)N(CCC(N)=O)CCC(N)=O)c3)nc(Nc3cccc(S(=O)(=O)N(CCC(N)=O)CCC(N)=O)c3)n2)cc1C(=O)OC |
| 5.5 | > 25 | 0.15 | NC(=O)CCN(CCC(N)=O)S(=O)(=O)c1cccc(Nc2nc(Nc3cccc(S(=O)(=O)N(CCC(N)=O)CCC(N)=O)c3)nc(Nc3ccc(/C=C/c4ccc(Nc5nc(Nc6cccc(S(=O)(=O)N(CCC(N)=O)CCC(N)=O)c6)nc(Nc6cccc(S(=O)(=O)N(CCC(N)=O)CCC(N)=O)c6)n5)cc4S(=O)(=O)O)c(S(=O)(=O)O)c3)n2)c1 |

More lines, now with the values behind:

| SMILES | IC50 (Human alphaherpesvirus 1) [µM] | IC50 (Human betaherpesvirus 5) [µM] | IC50 (Human orthopneumovirus) [µM] |
| --- | --- | --- | --- |
| CCCN(CCC)S(=O)(=O)c1cccc(Nc2nc(Nc3cccc(S(=O)(=O)N(CCC)CCC)c3)nc(Nc3ccc(-c4ccc(Nc5nc(Nc6cccc(S(=O)(=O)N(CCC)CCC)c6)nc(Nc6cccc(S(=O)(=O)N(CCC)CCC)c6)n5)cc4S(=O)(=O)O)c(S(=O)(=O)O)c3)n2)c1 | > 25 | > 25 | > 25 |
| NC(=O)CCNS(=O)(=O)c1cccc(Nc2nc(Nc3cccc(S(=O)(=O)NCCC(N)=O)c3)nc(Nc3ccc(-c4ccc(Nc5nc(Nc6cccc(S(=O)(=O)NCCC(N)=O)c6)nc(Nc6cccc(S(=O)(=O)NCCC(N)=O)c6)n5)cc4S(=O)(=O)O)c(S(=O)(=O)O)c3)n2)c1 | > 25 | 1.2 | 0.24 |
| O=S(=O)(O)c1cc(Nc2nc(Nc3cccc(S(=O)(=O)N(CCO)CCO)c3)nc(Nc3cccc(S(=O)(=O)N(CCO)CCO)c3)n2)ccc1-c1ccc(Nc2nc(Nc3cccc(S(=O)(=O)N(CCO)CCO)c3)nc(Nc3cccc(S(=O)(=O)N(CCO)CCO)c3)n2)cc1S(=O)(=O)O | 14.7 | 2.3 | 0.09 |
| NC(=O)CCN(CCC(N)=O)C(=O)c1cccc(Nc2nc(Nc3cccc(C(=O)N(CCC(N)=O)CCC(N)=O)c3)nc(Nc3ccc(-c4ccc(Nc5nc(Nc6cccc(C(=O)N(CCC(N)=O)CCC(N)=O)c6)nc(Nc6cccc(C(=O)N(CCC(N)=O)CCC(N)=O)c6)n5)cc4S(=O)(=O)O)c(S(=O)(=O)O)c3)n2)c1 |  |  | > 25 |
| NC(=O)CCN(CCC(N)=O)S(=O)(=O)c1ccc(Nc2nc(Nc3ccc(S(=O)(=O)N(CCC(N)=O)CCC(N)=O)cc3)nc(Nc3ccc(-c4ccc(Nc5nc(Nc6ccc(S(=O)(=O)N(CCC(N)=O)CCC(N)=O)cc6)nc(Nc6ccc(S(=O)(=O)N(CCC(N)=O)CCC(N)=O)cc6)n5)cc4S(=O)(=O)O)c(S(=O)(=O)O)c3)n2)cc1 | 17.7 | 14.7 | 2.9 |
| NS(=O)(=O)c1cccc(Nc2nc(Nc3cccc(S(N)(=O)=O)c3)nc(Nc3ccc(-c4ccc(Nc5nc(Nc6cccc(S(N)(=O)=O)c6)nc(Nc6cccc(S(N)(=O)=O)c6)n5)cc4S(=O)(=O)O)c(S(=O)(=O)O)c3)n2)c1 | 8.8 | 1.2 | 1.7 |
| Cc1ccc(S(=O)(=O)N(CCC(N)=O)CCC(N)=O)cc1Nc1nc(Nc2ccc(-c3ccc(Nc4nc(Nc5cc(S(=O)(=O)N(CCC(N)=O)CCC(N)=O)ccc5C)nc(Nc5cc(S(=O)(=O)N(CCC(N)=O)CCC(N)=O)ccc5C)n4)cc3S(=O)(=O)O)c(S(=O)(=O)O)c2)nc(Nc2cc(S(=O)(=O)N(CCC(N)=O)CCC(N)=O)ccc2C)n1 |  |  | > 25 |
